pIC50: −log10 of the molar value.
Assays:
[1] = target: Death-associated protein kinase 2 (Homo sapiens) (UniProt Q9UIK4); test: Inhibition of DAPK2 (unknown origin) assessed as remaining activity at 1 uM by Kinome scan method relative to control
Outline: (§1)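 Active-site-dependent competition-binding profiling (KINOMEscan) at 1 μM against a 468-kinase panel; compound supplied from a 10 mM DMSO stock. Read-out is ctrl% = (test signal − positive control signal)/(negative control signal − positive control signal) × 100. DMSO is the negative control (100%) and a control compound the positive control (0%). Lower ctrl% means tighter binding.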

[2] = target: Phosphatidylinositol 5-phosphate 4-kinase type-2 beta (Homo sapiens) (UniProt P78356); test: Inhibition of PIP5K2B (unknown origin) assessed as remaining activity at 1 uM by Kinome scan method relative to control
[3] = target: Protein-tyrosine kinase 2-beta (Homo sapiens) (UniProt Q14289); test: Inhibition of PYK2 (unknown origin) assessed as remaining activity at 1 uM by Kinome scan method relative to control
Sequence of Protein-tyrosine kinase 2-beta (Homo sapiens) (Q14289 whole entry, looked up): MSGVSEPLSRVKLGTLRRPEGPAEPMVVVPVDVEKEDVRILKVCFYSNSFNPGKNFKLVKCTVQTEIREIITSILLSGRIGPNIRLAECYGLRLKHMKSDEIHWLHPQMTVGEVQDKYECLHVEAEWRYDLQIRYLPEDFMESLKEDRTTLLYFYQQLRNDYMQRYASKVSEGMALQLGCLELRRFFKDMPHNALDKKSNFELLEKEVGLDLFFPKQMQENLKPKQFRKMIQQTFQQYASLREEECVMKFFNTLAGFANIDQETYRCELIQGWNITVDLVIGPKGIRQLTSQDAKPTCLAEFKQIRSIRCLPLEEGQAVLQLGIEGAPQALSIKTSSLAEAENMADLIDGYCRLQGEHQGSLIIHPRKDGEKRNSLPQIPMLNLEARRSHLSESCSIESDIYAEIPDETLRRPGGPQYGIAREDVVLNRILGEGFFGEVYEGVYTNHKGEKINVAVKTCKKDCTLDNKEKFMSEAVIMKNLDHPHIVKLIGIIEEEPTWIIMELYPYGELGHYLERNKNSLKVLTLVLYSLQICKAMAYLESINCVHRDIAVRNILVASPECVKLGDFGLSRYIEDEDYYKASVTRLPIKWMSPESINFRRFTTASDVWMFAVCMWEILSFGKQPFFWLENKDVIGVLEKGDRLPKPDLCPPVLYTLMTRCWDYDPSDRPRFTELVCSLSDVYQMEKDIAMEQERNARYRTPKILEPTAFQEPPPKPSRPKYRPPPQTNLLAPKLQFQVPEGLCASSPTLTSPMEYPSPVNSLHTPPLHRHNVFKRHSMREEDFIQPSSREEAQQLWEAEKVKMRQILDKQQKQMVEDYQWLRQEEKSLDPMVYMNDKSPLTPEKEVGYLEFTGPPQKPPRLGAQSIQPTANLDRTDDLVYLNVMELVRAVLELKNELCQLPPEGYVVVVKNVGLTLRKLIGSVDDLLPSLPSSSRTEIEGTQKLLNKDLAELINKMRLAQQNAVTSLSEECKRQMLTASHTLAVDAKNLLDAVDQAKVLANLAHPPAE

[4] = target: Serine/threonine-protein kinase N1 (Homo sapiens) (UniProt Q16512); test: Inhibition of PKN1 (unknown origin) assessed as remaining activity at 1 uM by Kinome scan method relative to control
[5] = target: MAP kinase-interacting serine/threonine-protein kinase 2 (Homo sapiens) (UniProt Q9HBH9); test: Inhibition of MKNK2 (unknown origin) assessed as remaining activity at 1 uM by Kinome scan method relative to control
Sequence of MAP kinase-interacting serine/threonine-protein kinase 2 (Homo sapiens) (Q9HBH9 whole entry, looked up): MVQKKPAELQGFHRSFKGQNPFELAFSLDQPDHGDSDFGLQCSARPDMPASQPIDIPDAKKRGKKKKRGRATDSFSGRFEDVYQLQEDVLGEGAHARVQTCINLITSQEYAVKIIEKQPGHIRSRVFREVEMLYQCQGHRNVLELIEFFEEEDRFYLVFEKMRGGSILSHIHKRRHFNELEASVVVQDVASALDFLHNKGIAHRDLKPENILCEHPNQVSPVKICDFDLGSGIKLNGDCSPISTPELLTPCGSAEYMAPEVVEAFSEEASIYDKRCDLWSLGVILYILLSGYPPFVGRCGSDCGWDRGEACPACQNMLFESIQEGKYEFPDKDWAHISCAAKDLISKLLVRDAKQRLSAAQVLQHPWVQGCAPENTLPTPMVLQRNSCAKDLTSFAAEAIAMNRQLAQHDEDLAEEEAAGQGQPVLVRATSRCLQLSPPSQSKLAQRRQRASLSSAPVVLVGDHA

[6] = target: cAMP-dependent protein kinase catalytic subunit alpha (Homo sapiens) (UniProt P17612); test: Inhibition of PKAC-alpha (unknown origin) assessed as remaining activity at 1 uM by Kinome scan method relative to control
[7] = target: Serine/threonine-protein kinase 3 (Homo sapiens, UniProt Q13188, D109A/Y101F)
[8] = target: T1, Serine/threonine-protein kinase 3 (Homo sapiens, UniProt Q13188); test: Inhibition of recombinant His-tagged full-length MST2 (unknown origin) expressing in Escherichia coli assessed as MOB1a phosphorylation level incubated for 30 min in the presence of 100 uM ATP by immunoblot analysis
T1 sequence (Q13188 whole entry): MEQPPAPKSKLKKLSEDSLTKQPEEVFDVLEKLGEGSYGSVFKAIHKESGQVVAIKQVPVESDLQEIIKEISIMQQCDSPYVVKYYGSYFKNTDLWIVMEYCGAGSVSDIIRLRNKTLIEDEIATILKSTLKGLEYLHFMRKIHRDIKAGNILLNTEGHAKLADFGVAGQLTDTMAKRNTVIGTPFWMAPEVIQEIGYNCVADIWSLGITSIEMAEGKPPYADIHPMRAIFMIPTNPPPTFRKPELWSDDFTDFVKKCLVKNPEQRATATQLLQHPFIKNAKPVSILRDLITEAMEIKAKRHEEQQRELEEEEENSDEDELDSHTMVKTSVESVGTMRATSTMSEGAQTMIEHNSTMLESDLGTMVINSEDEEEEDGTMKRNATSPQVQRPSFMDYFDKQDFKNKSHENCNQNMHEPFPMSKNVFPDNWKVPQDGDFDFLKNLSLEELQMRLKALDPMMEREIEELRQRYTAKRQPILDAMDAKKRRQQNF

[9] = target: Serine/threonine-protein kinase 17B (Homo sapiens) (UniProt O94768); test: Inhibition of DRAK2 (unknown origin) assessed as remaining activity at 1 uM by Kinome scan method relative to control
[10] = target: Cyclin-dependent kinase 11B (Homo sapiens) (UniProt P21127); test: Inhibition of CDC2L1 (unknown origin) assessed as remaining activity at 1 uM by Kinome scan method relative to control; outline: as §1
[11] = target: Serine/threonine-protein kinase MARK1 (Homo sapiens) (UniProt Q9P0L2); test: Inhibition of MARK1 (unknown origin) assessed as remaining activity at 1 uM by Kinome scan method relative to control
Sequence of Serine/threonine-protein kinase MARK1 (Homo sapiens) (Q9P0L2 whole entry, looked up): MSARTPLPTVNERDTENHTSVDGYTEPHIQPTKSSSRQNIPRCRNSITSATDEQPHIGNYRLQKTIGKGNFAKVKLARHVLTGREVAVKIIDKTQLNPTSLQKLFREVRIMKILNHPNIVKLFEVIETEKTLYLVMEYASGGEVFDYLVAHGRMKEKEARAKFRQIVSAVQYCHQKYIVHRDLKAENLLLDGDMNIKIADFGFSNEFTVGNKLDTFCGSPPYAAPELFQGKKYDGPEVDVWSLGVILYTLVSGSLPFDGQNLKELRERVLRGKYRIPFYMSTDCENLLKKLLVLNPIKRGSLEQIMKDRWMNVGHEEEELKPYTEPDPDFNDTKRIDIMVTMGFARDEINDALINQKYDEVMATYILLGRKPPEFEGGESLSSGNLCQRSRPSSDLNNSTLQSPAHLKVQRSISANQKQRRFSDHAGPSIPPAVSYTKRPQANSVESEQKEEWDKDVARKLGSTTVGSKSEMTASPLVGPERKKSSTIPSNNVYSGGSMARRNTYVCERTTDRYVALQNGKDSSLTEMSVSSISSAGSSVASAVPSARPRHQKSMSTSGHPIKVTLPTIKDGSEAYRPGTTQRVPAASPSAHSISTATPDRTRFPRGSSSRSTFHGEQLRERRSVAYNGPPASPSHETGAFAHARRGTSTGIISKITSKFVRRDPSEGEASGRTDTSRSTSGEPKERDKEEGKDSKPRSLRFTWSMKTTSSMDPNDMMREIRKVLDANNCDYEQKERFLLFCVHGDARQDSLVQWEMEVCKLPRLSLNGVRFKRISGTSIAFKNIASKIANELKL

[12] = target: Proto-oncogene tyrosine-protein kinase Src (Homo sapiens) (UniProt P12931); test: Inhibition of SRC (unknown origin) assessed as remaining activity at 1 uM by Kinome scan method relative to control
[13] = target: 5'-AMP-activated protein kinase catalytic subunit alpha-1 (Homo sapiens) (UniProt Q13131); test: Inhibition of AMPK-alpha1 (unknown origin) assessed as remaining activity at 1 uM by Kinome scan method relative to control
Outline: (§2)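 Active-site-dependent competition-binding (KINOMEscan) panel of 468 kinases, test compound at 1 μM (from a 10 mM DMSO stock). Read-out is ctrl% = (test signal − positive control signal)/(negative control signal − positive control signal) × 100. DMSO is the negative control (100%) and a control compound is the positive control (0%). Lower ctrl% means tighter binding.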

[14] = target: Serine/threonine-protein kinase TBK1 (Homo sapiens) (UniProt Q9UHD2); test: Inhibition of TBK1 (unknown origin) assessed as remaining activity at 1 uM by Kinome scan method relative to control
[15] = target: Platelet-derived growth factor receptor beta (Homo sapiens) (UniProt P09619); test: Inhibition of PDGFRbeta (unknown origin) assessed as remaining activity at 1 uM by Kinome scan method relative to control
[16] = target: Tyrosine-protein kinase receptor TYRO3 (Homo sapiens) (UniProt Q06418); test: Inhibition of TYRO3 (unknown origin) assessed as remaining activity at 1 uM by Kinome scan method relative to control
[17] = Toxicity in APAP induced liver injury in mouse assessed as cancer cell growth at 1 mg/kg, ip administered for > 10 months; assay type: organism-based; conditions: in vivo, 7300 h
[18] = target: Ankyrin repeat and protein kinase domain-containing protein 1 (Homo sapiens) (UniProt Q8NFD2); test: Inhibition of ANKK1 (unknown origin) assessed as remaining activity at 1 uM by Kinome scan method relative to control; outline: as §2
[19] = target: Fibroblast growth factor receptor 4 (Homo sapiens) (UniProt P22455); test: Inhibition of FGFR4 (unknown origin) assessed as remaining activity at 1 uM by Kinome scan method relative to control
Sequence of Fibroblast growth factor receptor 4 (Homo sapiens) (P22455 22-802 limits assumed): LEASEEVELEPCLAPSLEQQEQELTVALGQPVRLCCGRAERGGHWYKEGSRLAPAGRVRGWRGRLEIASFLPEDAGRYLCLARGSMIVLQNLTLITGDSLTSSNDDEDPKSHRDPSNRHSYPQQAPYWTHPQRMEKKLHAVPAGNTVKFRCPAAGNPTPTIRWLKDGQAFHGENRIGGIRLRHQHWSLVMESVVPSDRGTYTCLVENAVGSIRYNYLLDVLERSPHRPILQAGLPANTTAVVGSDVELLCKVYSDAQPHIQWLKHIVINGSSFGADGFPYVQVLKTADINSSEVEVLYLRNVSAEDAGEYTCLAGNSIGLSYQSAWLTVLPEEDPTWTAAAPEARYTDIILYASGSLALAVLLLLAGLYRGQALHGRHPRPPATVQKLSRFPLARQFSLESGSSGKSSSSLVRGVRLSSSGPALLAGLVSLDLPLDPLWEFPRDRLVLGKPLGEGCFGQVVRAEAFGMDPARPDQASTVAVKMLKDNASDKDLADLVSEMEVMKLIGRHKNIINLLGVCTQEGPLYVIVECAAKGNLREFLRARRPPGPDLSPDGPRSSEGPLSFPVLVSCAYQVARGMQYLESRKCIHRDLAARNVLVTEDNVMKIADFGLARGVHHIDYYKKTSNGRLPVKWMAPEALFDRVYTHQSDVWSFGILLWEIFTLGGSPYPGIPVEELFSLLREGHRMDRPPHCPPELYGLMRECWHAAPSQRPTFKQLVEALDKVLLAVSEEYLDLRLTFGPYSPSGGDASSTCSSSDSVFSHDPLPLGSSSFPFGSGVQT

[20] = target: Tyrosine-protein kinase ABL1 (Homo sapiens) (UniProt P00519); test: Inhibition of phosphorylated ABL1 (unknown origin) assessed as remaining activity at 1 uM by Kinome scan method relative to control
[21] = target: Serine/threonine-protein kinase pim-2 (Homo sapiens) (UniProt Q9P1W9); test: Inhibition of PIM2 (unknown origin) assessed as remaining activity at 1 uM by Kinome scan method relative to control
[22] = target: Ephrin type-A receptor 8 (Homo sapiens) (UniProt P29322); test: Inhibition of EPHA8 (unknown origin) assessed as remaining activity at 1 uM by Kinome scan method relative to control
[23] = target: Serine/threonine-protein kinase Chk2 (Homo sapiens) (UniProt O96017); test: Inhibition of CHEK2 (unknown origin) assessed as remaining activity at 1 uM by Kinome scan method relative to control; outline: as §1
[24] = tested on: ALK tyrosine kinase receptor (Homo sapiens), Q9UM73 [L1196M]; test: Inhibition of ALK L1196M mutant (unknown origin) assessed as remaining activity at 1 uM by Kinome scan method relative to control; outline: as §2
Sequence of ALK tyrosine kinase receptor (Homo sapiens), Q9UM73 [L1196M] (Q9UM73 whole entry L1196M, looked up): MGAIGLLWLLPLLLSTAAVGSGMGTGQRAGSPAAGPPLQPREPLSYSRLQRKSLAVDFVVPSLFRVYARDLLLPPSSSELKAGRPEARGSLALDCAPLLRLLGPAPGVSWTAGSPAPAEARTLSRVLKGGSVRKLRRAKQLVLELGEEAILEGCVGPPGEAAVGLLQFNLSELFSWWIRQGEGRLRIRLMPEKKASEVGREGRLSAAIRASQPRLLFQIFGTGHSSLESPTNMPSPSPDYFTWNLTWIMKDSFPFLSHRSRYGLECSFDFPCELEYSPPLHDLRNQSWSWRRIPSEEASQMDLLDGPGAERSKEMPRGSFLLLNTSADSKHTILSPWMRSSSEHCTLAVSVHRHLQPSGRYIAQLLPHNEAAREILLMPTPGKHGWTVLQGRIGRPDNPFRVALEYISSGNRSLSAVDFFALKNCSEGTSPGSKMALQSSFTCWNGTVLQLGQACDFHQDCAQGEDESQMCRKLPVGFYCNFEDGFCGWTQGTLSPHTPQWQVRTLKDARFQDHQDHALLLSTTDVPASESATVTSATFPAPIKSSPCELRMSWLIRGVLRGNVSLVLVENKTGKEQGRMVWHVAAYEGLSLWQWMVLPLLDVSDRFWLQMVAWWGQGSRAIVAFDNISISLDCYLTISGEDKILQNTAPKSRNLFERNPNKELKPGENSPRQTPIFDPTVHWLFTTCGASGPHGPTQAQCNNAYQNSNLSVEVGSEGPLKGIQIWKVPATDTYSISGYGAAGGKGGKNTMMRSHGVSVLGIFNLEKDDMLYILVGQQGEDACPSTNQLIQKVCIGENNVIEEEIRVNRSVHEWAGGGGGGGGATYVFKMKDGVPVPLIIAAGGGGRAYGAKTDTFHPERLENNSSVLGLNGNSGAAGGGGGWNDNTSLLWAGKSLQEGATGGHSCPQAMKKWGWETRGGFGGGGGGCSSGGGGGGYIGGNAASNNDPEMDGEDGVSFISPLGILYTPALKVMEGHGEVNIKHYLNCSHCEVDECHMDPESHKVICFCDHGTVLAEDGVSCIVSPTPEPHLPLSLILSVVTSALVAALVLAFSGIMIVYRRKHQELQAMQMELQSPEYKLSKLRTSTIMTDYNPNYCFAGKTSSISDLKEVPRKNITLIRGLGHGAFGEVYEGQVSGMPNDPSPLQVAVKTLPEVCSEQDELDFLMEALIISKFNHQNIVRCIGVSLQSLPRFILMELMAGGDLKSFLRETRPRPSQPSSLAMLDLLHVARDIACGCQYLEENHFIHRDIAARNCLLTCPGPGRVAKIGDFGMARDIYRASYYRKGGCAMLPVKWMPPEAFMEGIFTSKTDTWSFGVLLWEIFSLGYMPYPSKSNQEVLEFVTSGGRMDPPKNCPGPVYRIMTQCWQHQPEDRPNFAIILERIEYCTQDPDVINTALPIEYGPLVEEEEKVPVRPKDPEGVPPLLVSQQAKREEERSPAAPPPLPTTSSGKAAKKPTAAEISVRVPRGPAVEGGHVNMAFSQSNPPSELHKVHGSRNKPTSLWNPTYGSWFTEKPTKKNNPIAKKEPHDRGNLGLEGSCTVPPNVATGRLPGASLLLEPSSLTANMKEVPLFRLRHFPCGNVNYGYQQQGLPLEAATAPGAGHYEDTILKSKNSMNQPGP

Sequence of Death-associated protein kinase 2 (Homo sapiens) (Q9UIK4 whole entry, looked up): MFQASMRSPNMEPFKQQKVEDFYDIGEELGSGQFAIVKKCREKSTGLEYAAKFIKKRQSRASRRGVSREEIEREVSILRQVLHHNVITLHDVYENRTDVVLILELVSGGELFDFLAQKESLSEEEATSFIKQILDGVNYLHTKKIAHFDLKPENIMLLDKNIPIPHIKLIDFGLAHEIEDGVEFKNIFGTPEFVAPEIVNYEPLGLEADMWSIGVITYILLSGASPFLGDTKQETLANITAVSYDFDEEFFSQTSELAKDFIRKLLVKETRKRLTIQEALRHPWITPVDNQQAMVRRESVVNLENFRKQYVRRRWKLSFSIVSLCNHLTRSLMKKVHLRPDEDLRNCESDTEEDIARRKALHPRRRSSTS

CN1C(=O)c2sccc2N(C)c2nc(Nc3ccc(S(N)(=O)=O)cc3)ncc21
Activity [1]: 100%
Activity [2]: 100%
Activity [3]: 98%
Activity [4]: 100%
Activity [5]: 59%
Activity [6]: 97%
pIC50 [7]: 5.78
pIC50 [8]: 6.55
Activity [9]: 90%
Activity [10]: 85%
Activity [11]: 92%
Activity [12]: 100%
Activity [13]: 100%
Activity [14]: 90%
Activity [15]: 90%
Activity [16]: 100%
Activity [17]: Non-Toxic
Activity [18]: 41%
Activity [19]: 100%
Activity [20]: 13%
Activity [21]: 100%
Activity [22]: 100%
Activity [23]: 100%
Activity [24]: 100%
